Here are results for ten compounds from ChEMBL document CHEMBL4028836, “Optimization of M4 positive allosteric modulators (PAMs): The discovery of VU0476406, a non-human primate in vivo tool compound for translational pharmacology” (Bioorg Med Chem Lett, 2017).

SMILES strings stand for the structures.

Data set [1] addresses T1, Muscarinic acetylcholine receptor M4 (Homo sapiens) (UniProt P08173).
T1 sequence (whole entry): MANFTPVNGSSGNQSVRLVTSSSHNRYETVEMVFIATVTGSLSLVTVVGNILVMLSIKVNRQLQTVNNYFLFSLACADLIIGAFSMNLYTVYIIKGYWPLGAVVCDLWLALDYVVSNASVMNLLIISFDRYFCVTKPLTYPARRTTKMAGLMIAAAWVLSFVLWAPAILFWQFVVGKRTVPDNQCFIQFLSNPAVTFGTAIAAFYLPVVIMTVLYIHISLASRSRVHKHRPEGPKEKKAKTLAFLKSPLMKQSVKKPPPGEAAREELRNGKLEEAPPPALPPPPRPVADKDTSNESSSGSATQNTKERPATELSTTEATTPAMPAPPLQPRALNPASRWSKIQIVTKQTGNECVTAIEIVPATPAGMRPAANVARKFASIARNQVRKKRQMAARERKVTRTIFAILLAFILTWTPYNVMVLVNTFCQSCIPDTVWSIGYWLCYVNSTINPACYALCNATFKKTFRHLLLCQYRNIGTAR
Briefly: Positive allosteric modulation of human M4 receptor expressed in CHO cells coexpressing Gqi5 assessed as increase in acetylcholine-induced calcium mobilization relative to acetylcholine. It is filed as functional, cell-based. The method, boiled down: (§1)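 Calcium mobilization in CHO cells expressing hM4 with Gqi5. Compound added in presence of a fixed EC20 concentration of acetylcholine. Values are means of three independent experiments, each run in triplicate.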
For orientation: A change in cytosolic calcium serves as a functional read-out for many receptors and channels.

Data set [2] concerns the target T2, Muscarinic acetylcholine receptor M4 (Homo sapiens, UniProt P08173).
T2 sequence (P08173 whole entry): T1 sequence (whole entry)
The data set is described as follows: Positive allosteric modulation of human M4 receptor expressed in CHO cells coexpressing Gqi5 assessed as increase in acetylcholine-induced calcium mobilization. It is filed as functional, cell-based. The method, boiled down:
as §1

For data set [3], the system named is Cynomolgus monkey. Briefly: Volume of distribution at steady state in cynomolgus monkey at 10 mg/kg, iv. Type of data set: ADME, organism-based, Macaca fascicularis. Conditions: in vivo.
Data set [4] can be described thus: Oral bioavailability in rat at 10 mg/kg. It is filed as ADME, organism-based. Particulars: in vivo. The method, boiled down: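 Rat oral bioavailability from a 10 mg/kg solution dose. Separately, the HCl salt was dosed as a suspension.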
The subject of data set [5] is Cynomolgus monkey. The data set is described as follows: Elimination half life in cynomolgus monkey at 10 mg/kg, iv. It is filed as ADME, organism-based, Macaca fascicularis. Particulars: in vivo.
Data set [6] can be described thus: Elimination half life in dog at 3 mg/kg, iv or po. Particulars: in vivo, read-out: beta t1/2 (converted). It is filed as ADME, organism-based, Canis lupus familiaris.
Data set [7] can be described thus: Oral bioavailabilty in cynomolgus monkey at 10 mg/kg. It is filed as ADME, organism-based, Macaca fascicularis. Conditions: in vivo. The procedure, abridged: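 Cynomolgus monkey oral bioavailability from a 10 mg/kg solution dose of the HCl salt.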
Data set [8] in a line: Volume of distribution at steady state in dog at 3 mg/kg, iv or po. Type of data set: ADME, organism-based, Canis lupus familiaris. Conditions: in vivo, read-out: Vdss. The method, boiled down:
(§2)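 Dog IV and PO pharmacokinetics. Oral bioavailability from a 3 mg/kg suspension dose of the HCl salt.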

Data set [9] can be described thus: Oral bioavailability in dog at 3 mg/kg. Conditions: in vivo. Type of data set: ADME, organism-based, Canis lupus familiaris. The procedure, abridged: as §2
For a further data set, the target named is Cytochrome P450 2D6 (Homo sapiens, UniProt P10635). The data set is described as follows: Inhibition of CYP2D6 (unknown origin). Type of data set: ADME.
Another data set has as its target Cytochrome P450 3A4 (Homo sapiens, UniProt P08684). The data set is described as follows: Inhibition of CYP3A4 (unknown origin). It is filed as ADME.
Data set [10] is described as follows: Unbound plasma concentration in rat. Type of data set: ADME, cell-free.
Another data set concerns the target T3, Cytochrome P450 1A2 (Homo sapiens, UniProt P05177).
T3 sequence (P05177 whole entry): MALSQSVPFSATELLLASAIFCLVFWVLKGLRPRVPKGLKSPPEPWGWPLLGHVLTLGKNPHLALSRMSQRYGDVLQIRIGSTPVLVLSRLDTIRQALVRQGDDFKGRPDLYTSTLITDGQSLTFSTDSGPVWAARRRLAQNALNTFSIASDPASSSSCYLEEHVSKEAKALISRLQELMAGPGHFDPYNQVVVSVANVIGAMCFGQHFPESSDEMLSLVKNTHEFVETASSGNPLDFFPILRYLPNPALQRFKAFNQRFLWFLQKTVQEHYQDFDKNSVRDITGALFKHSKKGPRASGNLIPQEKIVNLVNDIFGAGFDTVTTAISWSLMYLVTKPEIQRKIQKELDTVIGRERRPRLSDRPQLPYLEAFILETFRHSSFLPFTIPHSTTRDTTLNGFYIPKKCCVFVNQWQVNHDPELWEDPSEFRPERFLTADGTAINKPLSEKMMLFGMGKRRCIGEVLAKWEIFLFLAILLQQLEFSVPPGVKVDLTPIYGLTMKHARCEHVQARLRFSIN
Briefly: Inhibition of CYP1A2 (unknown origin). Type of data set: ADME.

The subject of data set [11] is Rattus norvegicus. The data set is described as follows: Elimination half-life in Sprague-Dawley rat at 0.1 to 1 mg/kg, iv. Type of data set: ADME, organism-based. Conditions: in vivo.
Data set [12] in a line: Brain to plasma permeability coefficient, Kp of the compound in Sprague-Dawley rat at 0.1 to 0.2 mg/kg, iv measured at 0.25 hrs post dose. Type of data set: ADME, organism-based. The method, boiled down: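 Sprague-Dawley rats were dosed IV at 0.1–0.2 mg/kg, with brain and plasma sampled at 0.25 hr. Brain:plasma Kp was calculated, with Kp,uu where unbound fractions were available.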

The next data set deals with Cytochrome P450 2C9 (Homo sapiens, UniProt P11712). The data set is described as follows: Inhibition of CYP2C9 (unknown origin). Type of data set: ADME.
In data set [13] the test system is Rattus norvegicus. The data set is described as follows: Volume of distribution at steady state […] in Sprague-Dawley rat at 0.1 to 1 mg/kg, iv. Type of data set: ADME, organism-based. Particulars: in vivo. The method, boiled down: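 IV pharmacokinetics in Sprague-Dawley rats at 0.1–1.0 mg/kg. CLp, elimination t½ and Vss derived.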
Data set [14] in a line: Unbound plasma concentration in human. It is filed as ADME, cell-free.
The nature of data set [15]: Ratio of unbound brain to plasma concentration in cynomolgus monkey at 145 MBq, iv measured at 2 hrs post dose by PET analysis. Type of data set: ADME, organism-based, Macaca fascicularis. Particulars: read-out: K(p,uu,brain). The method, boiled down:
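Whole and regional brain distribution of total and calculated unbound drug in one cynomolgus monkey. PET after a single IV dose of [18F]-labelled compound (145 MBq), with about 2 h of data acquisition post-dose.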

Data set [16] is described as follows: Brain to plasma permeability coefficient, Kp of the compound in cynomolgus monkey at 145 MBq, iv measured at 2 hrs post dose by PET analysis. Type of data set: ADME, organism-based, Macaca fascicularis. The procedure, abridged:
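PET study in one cynomolgus monkey given a single IV dose of [18F]-labelled compound (145 MBq), with roughly 2 hr of data acquisition after dosing. Whole and regional brain distribution of total and calculated unbound compound was determined.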

Data set [17] is described as follows: Ratio of unbound CSF to plasma concentration in cynomolgus monkey at 145 MBq, iv measured at 2 hrs post dose by PET analysis. It is filed as ADME, organism-based, Macaca fascicularis.

Cytochrome P450 3A4, sequence (P08684 whole entry): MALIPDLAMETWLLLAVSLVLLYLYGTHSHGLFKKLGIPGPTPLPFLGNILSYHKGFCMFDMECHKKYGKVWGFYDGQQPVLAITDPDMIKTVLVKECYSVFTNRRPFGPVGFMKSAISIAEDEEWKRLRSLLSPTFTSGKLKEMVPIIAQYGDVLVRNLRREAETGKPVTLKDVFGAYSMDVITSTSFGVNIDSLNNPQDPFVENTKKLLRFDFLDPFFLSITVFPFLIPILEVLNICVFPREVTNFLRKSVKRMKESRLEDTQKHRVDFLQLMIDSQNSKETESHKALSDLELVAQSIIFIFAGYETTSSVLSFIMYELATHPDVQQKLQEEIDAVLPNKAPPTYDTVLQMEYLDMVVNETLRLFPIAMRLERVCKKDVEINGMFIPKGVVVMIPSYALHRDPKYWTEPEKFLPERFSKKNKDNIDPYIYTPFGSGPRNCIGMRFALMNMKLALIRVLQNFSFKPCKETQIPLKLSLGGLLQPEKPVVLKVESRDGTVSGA
Cytochrome P450 2D6, sequence (P10635 whole entry): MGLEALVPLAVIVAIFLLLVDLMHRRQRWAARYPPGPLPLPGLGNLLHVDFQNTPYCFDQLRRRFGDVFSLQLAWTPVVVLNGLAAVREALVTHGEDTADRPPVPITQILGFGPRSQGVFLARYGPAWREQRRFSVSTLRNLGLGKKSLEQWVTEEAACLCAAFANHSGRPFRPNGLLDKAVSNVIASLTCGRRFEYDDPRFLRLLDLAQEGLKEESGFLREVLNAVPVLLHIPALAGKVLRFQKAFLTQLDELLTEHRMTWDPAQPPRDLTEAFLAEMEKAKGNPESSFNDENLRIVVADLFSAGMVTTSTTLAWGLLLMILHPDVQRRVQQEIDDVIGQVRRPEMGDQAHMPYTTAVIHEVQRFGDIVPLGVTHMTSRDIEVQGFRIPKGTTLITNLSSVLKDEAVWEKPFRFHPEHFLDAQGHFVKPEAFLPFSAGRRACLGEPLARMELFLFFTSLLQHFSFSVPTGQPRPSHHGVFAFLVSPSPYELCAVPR
Cytochrome P450 2C9, sequence (P11712 whole entry): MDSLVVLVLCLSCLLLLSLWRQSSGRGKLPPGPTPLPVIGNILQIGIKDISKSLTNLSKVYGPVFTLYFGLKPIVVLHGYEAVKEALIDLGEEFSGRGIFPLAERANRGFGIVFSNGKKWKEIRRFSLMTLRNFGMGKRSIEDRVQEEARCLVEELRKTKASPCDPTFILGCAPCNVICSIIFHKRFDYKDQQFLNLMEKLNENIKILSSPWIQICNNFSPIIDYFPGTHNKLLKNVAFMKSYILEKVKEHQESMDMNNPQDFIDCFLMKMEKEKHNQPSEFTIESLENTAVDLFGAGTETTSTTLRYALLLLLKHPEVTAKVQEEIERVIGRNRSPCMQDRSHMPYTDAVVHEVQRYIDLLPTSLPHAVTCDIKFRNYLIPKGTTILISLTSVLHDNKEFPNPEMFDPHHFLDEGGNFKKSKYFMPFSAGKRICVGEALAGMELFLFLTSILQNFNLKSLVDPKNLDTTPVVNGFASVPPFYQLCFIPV

Consider `Cc1nnc2sc(C(=O)NCc3ccc(-c4ccccc4)cc3)c(N)c2c1C`, for which the %max in data set [1] was 49%. Also, the EC50 in [2] (read-out: EC50) was 319 nM; in [2] (read-out: pEC50 (converted)) it was 295 nM.

What is called Vdss is a proportionality between amount in the body and measured concentration, not a real space. What is called bioavailability is the share of a dose that reaches the circulation, judged against a reference dose that is usually intravenous. In the data set on Cynomolgus monkey [3], `Cc1nnc2sc(C(=O)NCc3ccc(-c4cccnc4F)cc3)c(N)c2c1C.Cl` returned a volume of distribution (Vdss) of 0.87 L/kg. The bioavailability was 54% in data set [4], 4.7% in data set [7] and 47% in data set [9]. Besides, the “beta t1/2” value in the data set with Cynomolgus monkey [5] stood at 1.3 h. The half-life in data set [6] is 1 h. Moreover, the Vd in data set [8] stood at 0.7 L/kg.

As a reminder, the IC50 is the midpoint of a concentration-inhibition curve. By fraction unbound is commonly meant the share of the substance not bound to proteins or other matrix. What is called Kp is the ratio of the level in a tissue or fluid to that in plasma or blood. On to `Cc1nnc2sc(C(=O)NCc3ccc(-c4ccnc(F)c4)cc3)c(N)c2c1C`, for which the %max in data set [1] was 92%. For the same compound, the concentration for half-maximal inhibition (IC50) was over 30000 nM on Cytochrome P450 2D6, 24000 nM against Cytochrome P450 3A4, 2500 nM against Cytochrome P450 1A2 and 25000 nM against Cytochrome P450 2C9. Moreover, the fraction unbound in [10] is 0.002; in data set [14], 0.029. In addition, in the data set on Rattus norvegicus [11], the “beta t1/2” value was determined as 1.7 h. Further, in data set [12], the Kp was found to be 0.21. Moreover, the Vdss with Rattus norvegicus [13] amounted to 0.5 L/kg. The EC50 in data set [2] (read-out: EC50) was 58 nM.

Turning to `Cc1nnc2sc(C(=O)NCc3ccc(Br)cc3)c(N)c2c1C`, the %max in [1] turned out to be 82%. For the same compound, the EC50 in data set [2] (read-out: EC50) is 187 nM; in data set [2] (read-out: pEC50 (converted)), 182 nM.

With `Cc1nnc2sc(C(=O)NCc3ccc(-c4cccnc4[18F])cc3)c(N)c2c1C`, the Kp uu at 2 h in [15] was 1.1; in data set [17] it was 1. In data set [16], this compound displayed a Kp of 0.75.

With `Cc1nnc2sc(C(=O)NCc3ccc(-c4cnccn4)cc3)c(N)c2c1C`, the %max in data set [1] came out at 63%. For the same compound, in data set [2] (read-out: EC50), the EC50 was 159 nM.

For the compound `COc1ncc(-c2ccc(CNC(=O)c3sc4nnc(C)c(C)c4c3N)cc2)cn1`, the %max in data set [1] was 91%. Moreover, in [2] (read-out: EC50), the EC50 is 84 nM.

For `Cc1nnc2sc(C(=O)NCc3ccccc3-c3ccccc3)c(N)c2c1C`, the %max in [1] came out at 30%. Moreover, the EC50 in data set [2] (read-out: EC50) was over 10000 nM.

With `Cc1nnc2sc(C(=O)NCc3ccc(-c4cncc(F)c4)cc3)c(N)c2c1C`, the %max in [1] came out at 78%. Further, in [2] (read-out: EC50), the EC50 is 144 nM.

Turning to `Cc1nnc2sc(C(=O)NCc3ccc(-c4ccncc4F)cc3)c(N)c2c1C`, the %max in data set [1] amounted to 86%. Further, the EC50 in data set [2] (read-out: EC50) is 1720 nM; in [2] (read-out: pEC50 (converted)), 1550 nM.
